In brackets after ≈: the same amount, converted by molar mass.
Assays:
[1] = test system: [Candida] auris; experiment: Antifungal activity against Candida auris AR Bank # 390 assessed as fungal growth inhibition by double dilution method; assay type: functional; settings: Candidozyma auris
Procedure, shortened: (§1)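 Broth microdilution after CLSI M27-A3/M38-A2 with minor changes. Single colony grown overnight in YPD at 35 °C, 200 rpm. Compound final range 0.06-31.3 µg/mL; incubated 48 h at 35 °C.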

[2] = test system: Candida albicans; experiment: Antifungal activity against Candida albicans ATCC 10231 assessed as fungal growth inhibition by double dilution method; assay type: functional; procedure, shortened: as §1
[3] = test system: Candida albicans; experiment: Antifungal activity against itraconazole/fluconazole susceptible Candida albicans ATCC MYA-2876 assessed as fungal growth inhibition by double dilution method; assay type: functional
Procedure, shortened: (§2)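 Broth microdilution after CLSI M27-A3/M38-A2 with minor modifications. A single colony was grown overnight in YPD at 35 °C with shaking at 200 rpm. Cells were mixed 1:1 with compound (final 0.06-31.3 µg/mL, from DMSO stocks) and incubated 48 h at 35 °C.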

[4] = test system: Aspergillus fumigatus; experiment: Antifungal activity against Aspergillus fumigatus NRRL 5109 assessed as fungal growth inhibition by double dilution method; assay type: functional
[5] = test system: Nakaseomyces glabratus; experiment: Antifungal activity against Candida glabrata ATCC 22019 assessed as fungal growth inhibition by double dilution method; assay type: functional; procedure, shortened: as §1
[6] = test system: HepG2; experiment: Cytotoxicity against human HepG2 cells assessed as reduction in cell viability upto 31.3 microg/ml; assay type: toxicity, cell-based; settings: dose < 31.3 µg/ml
Procedure, shortened: (§3)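 Cells in DMEM with 10% FBS and 1% Pen/Strep, seeded at 10,000 cells/well and held overnight at 37 °C, 5% CO2. Compounds added at final 31.3-0.12 µg/mL (0.05% DMSO vehicle) for 24 h. Resazurin then added for 6 h; fluorescence read at ex 560/em 590. Triton X-100 1% as positive control; values normalized to vehicle. Run in quadruplicate.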

[7] = test system: Candida albicans; experiment: Antifungal activity against itraconazole/fluconazole resistant Candida albicans ATCC 90819 assessed as fungal growth inhibition by double dilution method; assay type: functional; procedure, shortened: as §2
[8] = test system: [Candida] auris; experiment: Antifungal activity against Candida auris AR Bank # 389 assessed as fungal growth inhibition by double dilution method; assay type: functional; settings: Candidozyma auris; procedure, shortened: as §1
[9] = test system: Candida duobushaemulonii; experiment: Antifungal activity against Candida duobushaemulonii AR Bank # 391 assessed as fungal growth inhibition by double dilution method; assay type: functional; settings: Candidozyma duobushaemuli; procedure, shortened: as §1
[10] = test system: [Candida] auris; experiment: Antifungal activity against Candida auris AR Bank # 383 assessed as fungal growth inhibition by double dilution method; assay type: functional; settings: Candidozyma auris; procedure, shortened: as §1
[11] = test system: [Candida] auris; experiment: Antifungal activity against Candida auris AR Bank # 382 assessed as fungal growth inhibition by double dilution method; assay type: functional; settings: Candidozyma auris; procedure, shortened: as §1
[12] = test system: Candida duobushaemulonii; experiment: Antifungal activity against Candida duobushaemulonii AR Bank # 394 assessed as fungal growth inhibition by double dilution method; assay type: functional; settings: Candidozyma duobushaemuli; procedure, shortened: as §1
[13] = test system: [Candida] auris; experiment: Antifungal activity against Candida auris AR Bank # 388 assessed as fungal growth inhibition by double dilution method; assay type: functional; settings: Candidozyma auris; procedure, shortened: as §1
[14] = test system: Aspergillus terreus; experiment: Antifungal activity against Aspergillus terreus ATCC MYA-3633 assessed as fungal growth inhibition by double dilution method; assay type: functional
[15] = test system: [Candida] haemuloni; experiment: Antifungal activity against Candida haemulonii AR Bank # 395 assessed as fungal growth inhibition by double dilution method; assay type: functional; settings: Candidozyma haemuli; procedure, shortened: as §1
[16] = test system: Saccharomyces cerevisiae; experiment: Antifungal activity against Saccharomyces cerevisiae AR Bank # 400 assessed as fungal growth inhibition by double dilution method; assay type: functional; procedure, shortened: as §1
[17] = test system: Clavispora lusitaniae; experiment: Antifungal activity against Clavispora lusitaniae AR Bank # 398 assessed as fungal growth inhibition by double dilution method; assay type: functional; procedure, shortened: as §1
[18] = test system: [Candida] auris; experiment: Antifungal activity against Candida auris AR Bank # 386 assessed as fungal growth inhibition by double dilution method; assay type: functional; settings: Candidozyma auris; procedure, shortened: as §1
[19] = test system: [Candida] auris; experiment: Antifungal activity against Candida auris AR Bank # 385 assessed as fungal growth inhibition by double dilution method; assay type: functional; settings: Candidozyma auris; procedure, shortened: as §1
[20] = test system: Nakaseomyces glabratus; experiment: Antifungal activity against Candida glabrata ATCC 2001 assessed as fungal growth inhibition by double dilution method; assay type: functional; procedure, shortened: as §1
[21] = test system: [Candida] auris; experiment: Antifungal activity against Candida auris AR Bank # 0384 assessed as fungal growth inhibition by double dilution method; assay type: functional; settings: Candidozyma auris; procedure, shortened: as §1
[22] = test system: Candida albicans; experiment: Antifungal activity against Candida albicans ATCC 64124 assessed as fungal growth inhibition by double dilution method; assay type: functional; procedure, shortened: as §2
[23] = test system: Saccharomyces cerevisiae; experiment: Antifungal activity against Saccharomyces cerevisiae AR Bank # 399 assessed as fungal growth inhibition by double dilution method; assay type: functional; procedure, shortened: as §1
[24] = test system: Pichia kudriavzevii; experiment: Antifungal activity against Pichia kudriavzevii AR Bank # 397 assessed as fungal growth inhibition by double dilution method; assay type: functional; procedure, shortened: as §1
[25] = test system: Candida albicans; experiment: Antifungal activity against itraconazole/fluconazole resistant Candida albicans ATCC MYA-1237 assessed as fungal growth inhibition by double dilution method; assay type: functional; procedure, shortened: as §2
[26] = test system: Kodamaea ohmeri; experiment: Antifungal activity against Kodamaea ohmeri AR Bank # 396 assessed as fungal growth inhibition by double dilution method; assay type: functional; procedure, shortened: as §1
[27] = test system: [Candida] auris; experiment: Antifungal activity against Candida auris AR Bank # 0390 assessed as fungal growth inhibition by double dilution method; assay type: functional; settings: Candidozyma auris; procedure, shortened: as §1
[28] = test system: [Candida] auris; experiment: Antifungal activity against Candida auris AR Bank # 381 assessed as fungal growth inhibition by double dilution method; assay type: functional; settings: Candidozyma auris; procedure, shortened: as §1
[29] = test system: Pichia kudriavzevii; experiment: Antifungal activity against Pichia kudriavzevii ATCC 6258 assessed as fungal growth inhibition by double dilution method; assay type: functional; procedure, shortened: as §1
[30] = test system: Candida albicans; experiment: Antifungal activity against itraconazole/fluconazole resistant Candida albicans ATCC MYA-1003 assessed as fungal growth inhibition by double dilution method; assay type: functional; procedure, shortened: as §2
[31] = test system: [Candida] auris; experiment: Antifungal activity against Candida auris AR Bank # 387 assessed as fungal growth inhibition by double dilution method; assay type: functional; settings: Candidozyma auris; procedure, shortened: as §1
[32] = test system: [Candida] haemuloni; experiment: Antifungal activity against Candida haemulonii AR Bank # 393 assessed as fungal growth inhibition by double dilution method; assay type: functional; settings: Candidozyma haemuli; procedure, shortened: as §1
[33] = test system: Aspergillus fumigatus; experiment: Antifungal activity against Aspergillus fumigatus NRRL 6113 assessed as fungal growth inhibition by double dilution method; assay type: functional
[34] = test system: Aspergillus flavus; experiment: Antifungal activity against Aspergillus flavus ATCC MYA-3631 assessed as fungal growth inhibition by double dilution method; assay type: functional
[35] = test system: [Candida] auris; experiment: Antifungal activity against Candida auris AR Bank # 384 assessed as fungal growth inhibition by double dilution method; assay type: functional; settings: Candidozyma auris; procedure, shortened: as §1
[36] = test system: Candida albicans; experiment: Antifungal activity against itraconazole/fluconazole susceptible Candida albicans ATCC MYA-2310 assessed as fungal growth inhibition by double dilution method; assay type: functional; procedure, shortened: as §2
[37] = test system: Aspergillus nidulans; experiment: Antifungal activity against Aspergillus nidulans ATCC 38163 assessed as fungal growth inhibition by double dilution method; assay type: functional
[38] = test system: HEK293; experiment: Cytotoxicity against human HEK-293 cells assessed as reduction in cell viability at 31.3 microg/ml; assay type: toxicity, cell-based; settings: dose 31.3 µg/ml; procedure, shortened: as §3
[39] = test system: Cryptococcus neoformans; experiment: Antifungal activity against Cryptococcus neoformans ATCC MYA-895 assessed as fungal growth inhibition by double dilution method; assay type: functional; procedure, shortened: as §1
[40] = test system: Aspergillus fumigatus; experiment: Antifungal activity against Aspergillus fumigatus NRRL 163 assessed as fungal growth inhibition by double dilution method; assay type: functional
[41] = test system: J774.A1; experiment: Cytotoxicity against J774A.1 cells assessed as reduction in cell viability at 31.3 microg/ml; assay type: toxicity, cell-based; settings: mouse, dose 31.3 µg/ml; procedure, shortened: as §3
[42] = test system: Candida duobushaemulonii; experiment: Antifungal activity against Candida duobushaemulonii AR Bank # 392 assessed as fungal growth inhibition by double dilution method; assay type: functional; settings: Candidozyma duobushaemuli; procedure, shortened: as §1

## O=C(NNc1ccc(F)cc1F)c1cnccn1
[1]
  MIC: 0.98 µg/mL (≈ 3.92 µM)
[2]
  MIC: 0.24 µg/mL (≈ 0.959 µM)
[3]
  MIC: 0.98 µg/mL (≈ 3.92 µM)
[4]
  MIC: > 31.3 µg/mL
[5]
  MIC: 3.9 µg/mL (≈ 15.6 µM)
[6]
  Activity: Non-Toxic
[7]
  MIC: 0.98 µg/mL (≈ 3.92 µM)
[8]
  MIC: 0.49 µg/mL (≈ 1.96 µM)
[9]
  MIC: 0.49 µg/mL (≈ 1.96 µM)
[10]
  MIC: 0.98 µg/mL (≈ 3.92 µM)
[11]
  MIC: 1.95 µg/mL (≈ 7.79 µM)
[12]
  MIC: 7.8 µg/mL (≈ 31.2 µM)
[13]
  MIC: 0.49 µg/mL (≈ 1.96 µM)
[14]
  MIC: 0.98 µg/mL (≈ 3.92 µM)
[15]
  MIC: 1.95 µg/mL (≈ 7.79 µM)
[16]
  MIC: 1.95 µg/mL (≈ 7.79 µM)
[17]
  MIC: 3.9 µg/mL (≈ 15.6 µM)
[18]
  MIC: 0.49 µg/mL (≈ 1.96 µM)
[19]
  MIC: 0.98 µg/mL (≈ 3.92 µM)
[20]
  MIC: 0.98 µg/mL (≈ 3.92 µM)
[21]
  MIC: 3.9 µg/mL (≈ 15.6 µM)
[22]
  MIC: 0.98 µg/mL (≈ 3.92 µM)
[23]
  MIC: 7.8 µg/mL (≈ 31.2 µM)
[24]
  MIC: 1.95 µg/mL (≈ 7.79 µM)
[25]
  MIC: 0.49 µg/mL (≈ 1.96 µM)
[26]
  MIC: 0.98 µg/mL (≈ 3.92 µM)
[27]
  MIC: 0.98 µg/mL (≈ 3.92 µM)
[28]
  MIC: 3.9 µg/mL (≈ 15.6 µM)
[29]
  MIC: 0.24 µg/mL (≈ 0.959 µM)
[30]
  MIC: 0.49 µg/mL (≈ 1.96 µM)
[31]
  MIC: 0.49 µg/mL (≈ 1.96 µM)
[32]
  MIC: 0.24 µg/mL (≈ 0.959 µM)
[33]
  MIC: > 31.3 µg/mL
[34]
  MIC: 7.8 µg/mL (≈ 31.2 µM)
[35]
  MIC: 3.9 µg/mL (≈ 15.6 µM)
[36]
  MIC: 3.9 µg/mL (≈ 15.6 µM)
[37]
  MIC: 0.49 µg/mL (≈ 1.96 µM)
[38]
  Activity: Non-Toxic
[39]
  MIC: 0.24 µg/mL (≈ 0.959 µM)
[40]
  MIC: > 31.3 µg/mL
[41]
  Activity: Non-Toxic
[42]
  MIC: 0.24 µg/mL (≈ 0.959 µM)

Source: ChEMBL document CHEMBL5329156, “Discovery and development of novel substituted monohydrazides as potent antifungal agents” (RSC Med Chem, 2023)
